Type in all cases: functional, cell-based
The subject of assay [1] is H2987 cell line. Description: Inhibitory activity against H2987, human lung adenocarcinoma cell line in absence of Enterobacter cloacae bL. In a few lines: (§1)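 Cells plated at 4000 or 8000/well in IMDM with 10% FBS, left to adhere 18 h at 37 °C, then washed with RPMI/10% FBS. Compound exposure 1 h at 37 °C with no enzyme, followed by IMDM wash and 18 h culture. [3H]thymidine pulse at 1 µCi/well (18 h at 4000 cells/well, 6 h at 8000). IC50 is the concentration giving 50% incorporation versus untreated cells; mean of five experiments.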

Assay [2] relates to Clone 62. Description: Inhibitory activity against clone62, a mouse melanoma cell line in absence of Enterobacter cloacae bL. The method, boiled down:
as §1

Assay [3] has as its system Clone 62. The assay can be described thus: Inhibitory activity against clone62, a mouse melanoma cell line in presence of Enterobacter cloacae bL. In a few lines: (§2)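 Adherent cells (4000 or 8000/well, 18 h, 37 °C, IMDM/10% FBS) washed with RPMI/10% FBS. Exposed 1 h at 37 °C to graded compound concentrations together with purified E. cloacae β-lactamase (10 µg/mL), then washed and cultured 18 h. [3H]thymidine pulse at 1 µCi/well (18 h or 6 h by seeding density). IC50 is 50% incorporation relative to untreated controls; five independent experiments.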

Assay [4] deals with H2987 cell line. Description: Inhibitory activity against H2987, human lung adenocarcinoma cell line in presence of Enterobacter cloacae bL. The method, boiled down:
as §2

Data on three compounds can be found in ChEMBL document CHEMBL1130129, “Immunologically specific activation of a cephalosporin derivative of mitomycin C by monoclonal antibody beta-lactamase conjugates” (J Med Chem, 1997).

Usually IC50 stands for the concentration needed to halve the response being measured. `CO[C@@]12[C@H](COC(N)=O)C3=C(C(=O)C(C)=C(N)C3=O)N1C[C@@H]1N[C@@H]12` [MITOMYCIN]: the IC50 came to 1.6 µM with H2987 cell line [1] and 1.5 µM in the assay on Clone 62 [2].
For the compound `CO[C@@]12[C@H](COC(N)=O)C3=C(C(=O)C(C)=C(NCC4=C(C(=O)O)N5C(=O)[C@@H](NC(=O)Cc6ccccc6)[C@H]5SC4)C3=O)N1C[C@@H]1N[C@@H]12`, the IC50 in the assay on H2987 cell line [1] amounted to 10.4 µM; in the assay with Clone 62 [3], 1.4 µM; in the assay with Clone 62 [2], 3.5 µM; in the assay on H2987 cell line [4] it was 2.8 µM.
For the compound `CO[C@@]12[C@H](COC(N)=O)C3=C(C(=O)C(C)=C(NCC4=C(C(=O)O)N5C(=O)[C@@H](NC(=O)CCCC(=O)O)[C@H]5SC4)C3=O)N1C[C@@H]1N[C@@H]12`, the IC50 is 26.4 µM in the assay on H2987 cell line [1], 3 µM with Clone 62 [3], 30.1 µM in the assay with Clone 62 [2] and 1.2 µM in the assay with H2987 cell line [4].
